ChEMBL document CHEMBL1128745 (J Med Chem, 1995)
pIC50: −log10 of the molar value.

Tests used:
[1] = molecular target: T1, Type-2 angiotensin II receptor (Rattus norvegicus, UniProt P35351); assay: Inhibition of [125I]-[Sar1,Ile8]Ang II binding at rat angiotensin II (type 2) receptor.
T1 sequence (P35351 whole entry): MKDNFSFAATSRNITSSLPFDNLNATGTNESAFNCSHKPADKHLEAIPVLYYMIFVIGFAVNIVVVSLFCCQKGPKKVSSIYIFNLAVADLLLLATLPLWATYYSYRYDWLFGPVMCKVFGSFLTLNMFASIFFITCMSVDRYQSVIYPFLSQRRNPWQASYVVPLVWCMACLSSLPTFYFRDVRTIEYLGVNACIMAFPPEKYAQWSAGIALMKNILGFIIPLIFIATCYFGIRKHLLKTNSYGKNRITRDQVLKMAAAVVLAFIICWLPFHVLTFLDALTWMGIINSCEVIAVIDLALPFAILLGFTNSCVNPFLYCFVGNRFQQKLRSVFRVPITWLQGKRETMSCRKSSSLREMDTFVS
How it was run: (§1)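 AT2 binding uses rat isolated adrenal membrane homogenates with 10^-6 M losartan present. [125I][Sar1,Ile8]Ang II is the radioligand, and IC50 is 50% displacement of total specifically bound label. Duplicate determinations include DuP 753 and saralasin as internal standards. Intraassay variability 5%, interassay 20%.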

[2] = molecular target: T2, Angiotensin II receptor (AT-1) type-1 (Rattus norvegicus, UniProt P29089+P25095); assay: Inhibition of [125I]-[Sar1,Ile8]Ang II binding at rat angiotensin II (type 1) receptor.; format: protein assay
T2 sequence (P29089 whole entry): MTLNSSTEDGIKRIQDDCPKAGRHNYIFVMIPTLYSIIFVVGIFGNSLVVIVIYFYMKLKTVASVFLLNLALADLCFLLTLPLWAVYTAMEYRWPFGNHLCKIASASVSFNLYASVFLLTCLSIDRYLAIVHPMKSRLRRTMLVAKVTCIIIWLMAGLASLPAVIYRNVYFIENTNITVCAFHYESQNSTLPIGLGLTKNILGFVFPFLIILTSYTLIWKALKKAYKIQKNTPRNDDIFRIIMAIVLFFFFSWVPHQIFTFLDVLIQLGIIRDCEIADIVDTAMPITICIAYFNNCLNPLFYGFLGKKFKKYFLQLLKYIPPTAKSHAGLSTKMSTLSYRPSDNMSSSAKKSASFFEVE
T2 sequence (P25095 whole entry): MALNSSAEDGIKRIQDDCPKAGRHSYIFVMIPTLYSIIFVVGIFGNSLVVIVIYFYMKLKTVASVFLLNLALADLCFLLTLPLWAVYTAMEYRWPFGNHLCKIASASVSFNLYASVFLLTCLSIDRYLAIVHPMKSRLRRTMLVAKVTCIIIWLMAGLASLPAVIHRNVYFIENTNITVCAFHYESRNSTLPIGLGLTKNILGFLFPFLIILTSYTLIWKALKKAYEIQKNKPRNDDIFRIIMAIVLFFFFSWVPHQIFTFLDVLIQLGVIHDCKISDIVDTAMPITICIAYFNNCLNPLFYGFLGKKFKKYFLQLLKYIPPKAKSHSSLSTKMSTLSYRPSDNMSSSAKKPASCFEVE
How it was run: (§2)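 Rat isolated adrenal membrane homogenates with 10^-6 M PD123177 present to isolate the AT1 site. Radioligand is [125I][Sar1,Ile8]Ang II. IC50 is the concentration giving 50% displacement of total specifically bound radioligand. Run in duplicate against DuP 753 and saralasin as internal standards. Intraassay variability 5%, interassay 20%.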

[3] = molecular target: T3, Angiotensin II receptor (Rattus norvegicus) (UniProt P29089+P25095+P35351); assay: Ratio of IC50 at Angiotensin II type 1 and angiotensin II type 2 receptors; format: protein assay
How it was run: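 AT2 IC50 divided by AT1 IC50. Both come from [125I][Sar1,Ile8]Ang II displacement on rat adrenal membrane homogenates, with 10^-6 M losartan (AT2) or 10^-6 M PD123177 (AT1) present. Each was run in duplicate.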

[4] = molecular target: T1, Type-2 angiotensin II receptor; assay: Inhibitory concentration against Angiotensin II receptor type 2 with [125I]-[Sar1,Ile8]Ang II; how it was run: as §1
[5] = molecular target: T2, Angiotensin II receptor (AT-1) type-1; assay: Inhibitory concentration against Angiotensin II receptor type 1 with [125I]-[Sar1,Ile8]Ang II; format: protein assay; how it was run: as §2
[6] = molecular target: T3, Angiotensin II receptor (Rattus norvegicus); assay: Relative inhibition of angiotensin II receptor types 1 and 2; format: protein assay
[7] = molecular target: T3, Angiotensin II receptor (Rattus norvegicus); assay: Relative inhibition of angiotensin II type 2 and angiotension II type 1 receptors in modified assay; format: protein assay
How it was run: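 Rat adrenal membrane homogenates with [125I][Sar1,Ile8]Ang II as radioligand. AT1 sites were measured with 10^-6 M PD123177 present and AT2 sites with 10^-6 M losartan present. IC50 is the concentration giving 50% displacement of specifically bound radioligand, run in duplicate against DuP 753 and saralasin standards. Intra-assay variability was 5% and inter-assay 20%. The value is the AT2 IC50 divided by the AT1 IC50.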

Rattus norvegicus = assay: Effective dose to lower blood pressure by 30 mmHg in renal hypertensive rats on peroral administration.; format: functional; conditions: po
How it was run: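 Conscious renal artery-ligated hypertensive rats were dosed orally; vehicle was 0.05 mg/mL Na2CO3 in 0.5% methocel. Mean arterial pressure was monitored, n=6-9 per group. ED30 is the dose that lowers blood pressure by 30 mmHg.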

For `CCCCOC(=O)NS(=O)(=O)c1ccccc1-c1ccc(Cn2c(CCC)nc(CC)c2C(=O)CCN(CCCC)C(=O)c2ccccc2)c(F)c1`, the pIC50 [1] was 8.00, the IC50 [2] was 300 pM and the IC50 ratio [3] was 33.
`CCCc1nc(CC)c(C(=O)OC)n1Cc1ccc(-c2ccccc2S(=O)(=O)NC(=O)OCCC(C)C)cc1F` gave a pIC50 [4] of 7.40, a pIC50 [1] of 8.52 and an IC50 [5] of 100 pM. The pIC50 [2] was 9.00 and the IC50 ratio [6] was 3.
`CCCc1nc(CC)c(C(=O)CCN(C(=O)c2ccccc2)c2ccccc2)n1Cc1ccc(-c2ccccc2S(=O)(=O)NC(=O)OCCC(C)C)cc1F` showed a pIC50 [1] of 10.22 and an IC50 [2] of 100 pM.
For `CCCCOC(=O)NS(=O)(=O)c1ccccc1-c1ccc(Cn2c(CCC)nc(CC)c2C(C)=O)c(F)c1`, the pIC50 [4] was 8.00, the pIC50 [1] was 9.00 and the IC50 [5] was 90 pM. For the same compound, the pIC50 [2] was 9.00, the IC50 ratio [7] was 111 and the IC50 ratio [3] was 1.
Compound `CCCc1nc(CC)c(C(=O)CCN(C(=O)c2cccnc2)c2cccnc2)n1Cc1ccc(-c2ccccc2S(=O)(=O)NC(=O)OCCC(C)C)cc1F` has a pIC50 [1] of 9.66, an IC50 [2] of 500 pM and an ED30 (Rattus norvegicus) of 0.26 mg/kg. The IC50 ratio [3] was 0.44.
`CCCCOC(=O)NS(=O)(=O)c1ccccc1-c1ccc(Cn2c(CCC)nc(CC)c2C(=O)CCN(C(=O)c2ccccc2)c2ccccc2)c(F)c1` was tested, and the pIC50 [1] was 9.74, the IC50 [2] was 250 pM and the ED30 (Rattus norvegicus) was 1.57 mg/kg. The IC50 ratio [3] was 0.7.
Work on `CCCCOC(=O)NS(=O)(=O)c1ccccc1-c1ccc(Cn2c(CCC)nc(CC)c2C(=O)OC)c(Cl)c1` yielded a pIC50 [4] of 7.43, an IC50 [5] of 160 pM and a pIC50 [2] of 8.52. For the same compound, the IC50 ratio [3] was 231 and the IC50 ratio [6] was 2.3.
For `CCCc1nc(CC)c(C(=O)CCN(C(=O)c2ccncc2)c2cccnc2)n1Cc1ccc(-c2ccccc2S(=O)(=O)NC(=O)OCCC(C)C)cc1F`, the pIC50 [1] was 9.00, the IC50 [2] was 700 pM and the ED30 (Rattus norvegicus) was 0.4 mg/kg. For the same compound, the IC50 ratio [3] was 1.4.
`CCCc1nc(CC)c(C(=O)CCN(C(=O)c2cccnc2)c2ccccn2)n1Cc1ccc(-c2ccccc2S(=O)(=O)NC(=O)OCCC(C)C)cc1F` showed a pIC50 [1] of 9.80, an IC50 [2] of 520 pM and an ED30 (Rattus norvegicus) of 0.9 mg/kg. It also gave an IC50 ratio [3] of 0.31.
Compound `CCCc1nc(CC)c(C(=O)CCN(C(=O)CC)c2cccnc2)n1Cc1ccc(-c2ccccc2S(=O)(=O)NC(=O)OCCC(C)C)cc1F` has a pIC50 [1] of 9.31, an IC50 [2] of 450 pM and an ED30 (Rattus norvegicus) of 0.26 mg/kg. It also gave an IC50 ratio [3] of 1.09.
For `CCCc1nc(CC)c(C(=O)CCN(C(=O)c2cccnc2)c2cccnc2)n1Cc1ccc(-c2ccccc2S(=O)(=O)NC(=O)OCCC(C)C)cc1`, the pIC50 [1] was 9.00, the IC50 [2] was 300 pM and the IC50 ratio [3] was 3.3.
Work on `CCCc1nc(CC)c(C(=O)CCN(C(C)=O)c2cccnc2)n1Cc1ccc(-c2ccccc2S(=O)(=O)NC(=O)OCCC(C)C)cc1F` yielded a pIC50 [1] of 8.52, an IC50 [2] of 400 pM and an IC50 ratio [3] of 7.5.
In the case of `CCCC(=O)N(CCC(=O)c1c(CC)nc(CCC)n1Cc1ccc(-c2ccccc2S(=O)(=O)NC(=O)OCCC(C)C)cc1)c1cccnc1`, the pIC50 [1] was 9.00, the IC50 [2] was 400 pM and the IC50 ratio [3] was 2.5.
Compound `CCCc1nc(CC)c(C(=O)CCN(C(=O)C(C)C)c2cccnc2)n1Cc1ccc(-c2ccccc2S(=O)(=O)NC(=O)OCCC(C)C)cc1F` has a pIC50 [1] of 9.00, an IC50 [2] of 300 pM and an IC50 ratio [3] of 3.3.
`CCCC(=O)N(CCC(=O)c1c(CC)nc(CCC)n1Cc1ccc(-c2ccccc2S(=O)(=O)NC(=O)OCCC(C)C)cc1F)c1cccnc1` showed a pIC50 [1] of 9.60, an IC50 [2] of 320 pM and an ED30 (Rattus norvegicus) of 0.27 mg/kg. It also gave an IC50 ratio [3] of 0.78.
For `CCCc1nc(CC)c(C(=O)CCN(C(=O)c2ccncc2)c2ccccc2)n1Cc1ccc(-c2ccccc2S(=O)(=O)NC(=O)OCCC(C)C)cc1F`, the pIC50 [1] was 10.00, the IC50 [2] was 400 pM and the ED30 (Rattus norvegicus) was < 3 mg/kg. It also gave an IC50 ratio [3] of 0.25.
`CCCCOC(=O)NS(=O)(=O)c1ccccc1-c1ccc(Cn2c(CCC)nc(CC)c2C(=O)CCN(C(=O)CCC)c2ccccc2)c(F)c1` gave a pIC50 [1] of 9.82, an IC50 [2] of 200 pM and an ED30 (Rattus norvegicus) of 1.5 mg/kg. For the same compound, the IC50 ratio [3] was 0.75.
